Assay results taken from ChEMBL document CHEMBL1806454, “8-Aryl- and alkyloxycaffeine analogues as inhibitors of monoamine oxidase” (Eur J Med Chem, 2011).
pIC50, pKi: −log10 of the molar value.

Legend:
[1] = biological target: T1, Amine oxidase [flavin-containing] B (Homo sapiens, UniProt P27338); test: Competitive inhibition of human recombinant MAOB expressed in baculovirus infected insect cell microsomes using kynuramine as substrate assessed as 4-hydroxyquinoline formation per min per mg protein by Lineweaver-Burk plot analysis; set-up: species or system Microsome
T1 sequence (P27338 whole entry): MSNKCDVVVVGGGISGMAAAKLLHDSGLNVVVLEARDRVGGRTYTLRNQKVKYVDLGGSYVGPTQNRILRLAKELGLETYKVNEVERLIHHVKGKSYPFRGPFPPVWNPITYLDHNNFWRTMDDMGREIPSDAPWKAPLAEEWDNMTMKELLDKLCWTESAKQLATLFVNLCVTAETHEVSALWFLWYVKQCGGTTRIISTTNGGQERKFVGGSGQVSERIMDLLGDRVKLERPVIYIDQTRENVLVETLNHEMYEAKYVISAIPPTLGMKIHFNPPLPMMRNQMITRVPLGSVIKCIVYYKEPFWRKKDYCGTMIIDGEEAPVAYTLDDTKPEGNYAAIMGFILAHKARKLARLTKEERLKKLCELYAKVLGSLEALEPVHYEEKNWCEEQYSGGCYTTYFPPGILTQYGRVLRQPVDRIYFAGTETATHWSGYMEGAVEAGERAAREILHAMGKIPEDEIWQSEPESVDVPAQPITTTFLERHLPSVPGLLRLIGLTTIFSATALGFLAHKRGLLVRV

[2] = biological target: T2, Amine oxidase [flavin-containing] A (Homo sapiens, UniProt P21397); test: Competitive inhibition of human recombinant MAOA expressed in baculovirus infected insect cell microsomes using kynuramine as substrate assessed as 4-hydroxyquinoline formation per min per mg protein by Lineweaver-Burk plot analysis; set-up: species or system Microsome
T2 sequence (P21397 whole entry): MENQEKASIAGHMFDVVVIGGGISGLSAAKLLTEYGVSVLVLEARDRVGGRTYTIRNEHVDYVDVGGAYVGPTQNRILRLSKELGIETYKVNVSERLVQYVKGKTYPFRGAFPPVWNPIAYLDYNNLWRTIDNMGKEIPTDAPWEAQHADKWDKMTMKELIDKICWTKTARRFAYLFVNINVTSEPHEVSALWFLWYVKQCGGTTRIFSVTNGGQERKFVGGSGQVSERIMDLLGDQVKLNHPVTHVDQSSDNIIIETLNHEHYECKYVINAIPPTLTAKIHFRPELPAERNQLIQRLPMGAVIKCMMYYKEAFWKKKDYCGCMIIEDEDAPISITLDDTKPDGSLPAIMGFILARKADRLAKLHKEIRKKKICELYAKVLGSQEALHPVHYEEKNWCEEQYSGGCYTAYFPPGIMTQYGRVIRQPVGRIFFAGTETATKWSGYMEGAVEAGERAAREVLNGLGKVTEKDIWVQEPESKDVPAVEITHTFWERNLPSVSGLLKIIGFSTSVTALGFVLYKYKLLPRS

[3] = biological target: T1, Amine oxidase [flavin-containing] B; test: Inhibition of recombinant human MAOB expressed in baculovirus infected insect cell microsomes using kynuramine as substrate assessed as formation of 4-hydroxyquinoline after 20 mins by fluorescence spectrophotometry; set-up: species or system Microsome
Homo sapiens = species on record: Homo sapiens; test: Selectivity index, ratio of Ki for recombinant human MAOB to Ki for recombinant human MAOA
How it was run: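 Recombinant human MAO-A and MAO-B in insect-cell microsomes (0.0075 mg/mL), kynuramine 45 µM (A) or 30 µM (B), inhibitor 0–100 µM, 9 concentrations, DMSO 4% final, K-phosphate 100 mM pH 7.4 isotonic with KCl, 37 °C 20 min. NaOH stop, 4-hydroxyquinoline fluorescence (ex 310/em 400 nm). Duplicate IC50 fits converted to Ki; SI = Ki(MAO-B)/Ki(MAO-A).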

[4] = biological target: T2, Amine oxidase [flavin-containing] A; test: Inhibition of recombinant human MAOA expressed in baculovirus infected insect cell microsomes using kynuramine as substrate assessed as formation of 4-hydroxyquinoline after 20 mins by fluorescence spectrophotometry; set-up: species or system Microsome
[5] = biological target: T1, Amine oxidase [flavin-containing] B; test: Ratio of 8-benzyloxycaffeine IC50 to compound IC50 for recombinant human MAOB expressed in baculovirus infected insect cell microsomes; set-up: species or system Microsome

| SMILES | pKi [1] | pKi [2] | pIC50 [3] | pKi [3] | Ratio Ki (Homo sapiens) | pIC50 [4] | pKi [4] | Ratio IC50 [5] |
| --- | --- | --- | --- | --- | --- | --- | --- | --- |
| Cn1c(=O)c2c(nc(OCCOc3ccc(Br)cc3)n2C)n(C)c1=O | 7.06 | 5.93 | 6.78 | 6.92 | 0.207 | 5.78 | 6.24 |  |
| Cn1c(=O)c2c(nc(OCCOc3ccc(Cl)cc3)n2C)n(C)c1=O |  |  |  |  |  |  | 6.19 |  |
| Cn1c(=O)c2c(nc(OCc3ccc(Br)cc3)n2C)n(C)c1=O |  |  | 7.21 | 7.35 | 0.099 | 5.88 | 6.34 | 27 |
| CC(C)CCCCOc1nc2c(c(=O)n(C)c(=O)n2C)n1C |  |  | 6.42 | 6.55 | 0.053 | 4.82 | 5.27 |  |
| Cn1c(=O)c2c(nc(OCC3CCCC3)n2C)n(C)c1=O |  |  | 4.80 | 4.93 | 1.46 | 4.64 | 5.10 |  |
| CC(C)CCOc1nc2c(c(=O)n(C)c(=O)n2C)n1C |  |  | 4.85 | 4.99 | 1.08 | 4.56 | 5.02 |  |
| Cn1c(=O)c2c(nc(OCC3CC=CCC3)n2C)n(C)c1=O (stereo not given) |  |  | 5.52 | 5.66 | 0.45 | 4.86 | 5.32 |  |
| Cn1c(=O)c2c(nc(OCC3CCCCC3)n2C)n(C)c1=O |  |  | 5.86 | 6.00 | 0.16 | 4.73 | 5.19 |  |

Now from value to molecule, other results behind:

| pKi [1] | pKi [2] | pIC50 [3] | pKi [3] | Ratio Ki (Homo sapiens) | pIC50 [4] | pKi [4] | SMILES | Ratio IC50 [5] |
| --- | --- | --- | --- | --- | --- | --- | --- | --- |
|  |  | 6.21 | 6.35 | 0.019 | 4.16 | 4.61 | Cn1c(=O)c2c(nc(OCCCc3ccccc3)n2C)n(C)c1=O |  |
|  |  | 5.42 | 5.56 | 0.047 | 3.78 | 4.23 | Cn1c(=O)c2c(nc(OCCOCc3ccccc3)n2C)n(C)c1=O |  |
|  |  | 4.97 | 5.11 | 0.3 | 4.12 | 4.58 | Cn1c(=O)c2c(nc(Oc3ccccc3)n2C)n(C)c1=O |  |
|  |  | 7.19 | 7.32 | 0.1 | 5.87 | 6.33 | Cn1c(=O)c2c(nc(OCc3ccc(Cl)cc3)n2C)n(C)c1=O | 27 |
|  |  | 5.53 | 5.67 | 0.39 | 4.80 | 5.25 | Cn1c(=O)c2c(nc(OCCc3ccccc3)n2C)n(C)c1=O |  |
|  |  | 6.42 | 6.55 | 0.0036 | 4.69 | 4.11 | Cn1c(=O)c2c(nc(OCCOc3ccccc3)n2C)n(C)c1=O |  |
